In ChEMBL document CHEMBL2086296, “Synthesis of novel quinoline-2-one based chalcones of potential anti-tumor activity” (Eur J Med Chem, 2012):

Key:
PC-3 [1] = experiment: (§1) Cytotoxicity against human PC3 cells after 24 hrs by SRB assay; assay type: cell-based; details: pc-3, 24 h
Summary of the method: (§2)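 NCI 60-cell screen. Cells grown in RPMI 1640 with 5% FBS and 2 mM L-glutamine, seeded at 5,000–40,000 cells/well, preincubated 24 h at 37 °C in 5% CO2. Drug stock in DMSO, diluted in medium with gentamicin; five final concentrations, 100, 10, 1.0, 0.1 and […]. Time-zero plates were TCA-fixed. Protein read by SRB staining; GI50, TGI and LC50 taken relative to time-zero.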

A498 [2] = experiment: (§3) Cytotoxicity against human A498 cells after 24 hrs by SRB assay; assay type: cell-based; details: a498, 24 h; summary of the method: as §2
K562 [3] = experiment: (§4) Cytotoxicity against human K562 cells after 24 hrs by SRB assay; assay type: functional; details: K562, 24 h
Summary of the method: (§5)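 NCI 60-line screen. Cells in RPMI 1640 with 5% FBS and 2 mM L-glutamine, seeded at 5,000–40,000 cells/well by doubling time, then incubated 24 h at 37 °C, 5% CO2 before dosing. Time-zero plates fixed with TCA at drug addition. DMSO stocks diluted in medium with gentamicin to five concentrations, […]. Protein read by SRB staining. GI50, TGI and LC50 derived relative to control and time-zero.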

K562 [4] = experiment: as §4; assay type: cell-based; details: k562, 24 h; summary of the method: as §2
A498 [5] = experiment: as §3; assay type: functional; details: A498, 24 h; summary of the method: as §5
PC-3 [6] = experiment: as §1; assay type: functional; details: PC-3, 24 h; summary of the method: as §5
Mus musculus [7] = experiment: Acute toxicity in athymic nude mouse assessed as mortality up to 400 mg/kg, ip after 2 weeks; assay type: organism-based; parameters: dose 400 mg/kg, route intraperitoneal; details: in vivo, 336 h
Summary of the method: (§6)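 Single ip injection in athymic nude mice, one mouse per dose at 400, 200 and 100 mg/kg, dosed at 0.1 mL/10 g body weight, with feed and water ad libitum. Animals observed for 2 weeks and sacrificed on >20% body weight loss or other signs of significant toxicity. If all three were sacrificed, 50, 25 and 12.5 mg/kg were tested next.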

Mus musculus [8] = experiment: Acute toxicity in athymic nude mouse assessed as weight loss up to 400 mg/kg, ip after 2 weeks; assay type: organism-based; parameters: dose 400 mg/kg, route intraperitoneal; details: in vivo, 336 h; summary of the method: as §6

Row | Structure (SMILES) | LC50 (PC-3 [1]) [µM] | LC50 (A498 [2]) [µM] | GI50 (K562 [3]) [µM] | TGI (K562 [3]) [µM] | LC50 (K562 [4]) [µM] | GI50 (A498 [5]) [µM] | TGI (A498 [5]) [µM] | GI50 (PC-3 [6]) [µM] | TGI (PC-3 [6]) [µM] | Activity (Mus musculus [7]) | Activity (Mus musculus [8])
1 | O=C(/C=C/c1cc2ccccc2[nH]c1=O)c1ccc(O)cc1 | > 100 | 47.8 | 3.89 | > 100 | > 100 | 8.44 | 21.3 | 5.39 | 55.3 | – | –
2 | O=C(/C=C/c1cc2ccccc2[nH]c1=O)/C=C/c1cc2ccccc2[nH]c1=O | – | – | – | – | – | – | – | – | – | Non-toxic | Non-toxic
